Tests used:
[1] = molecular target: T1, Melanin-concentrating hormone receptor 1 (Homo sapiens, UniProt Q99705); experiment: Inhibition of melanin concentrating hormone receptor 1-mediated [Ca2+] release in human neuronal IMR-32 cells; assay type: functional, cell-based
[2] = Area under concentration time curve in plasma of mice following peroral administration of 10 mg/kg of the compound; assay type: ADME, organism-based; set-up: dose 10 mg/kg, route oral; conditions: mouse, in vivo, po
Procedure, shortened: (§1)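 DIO mice given a single 10 mg/kg oral dose in 1% Tween-80 in water. Plasma and brain drug levels were measured over time. Cmax is the average of the three mice with the highest concentrations. AUC0-t was calculated by the linear trapezoidal rule, and the residual area (Ct/β) was added to give AUC0-∞. C12h is the brain level at 12 h postdose.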

[3] = Area under concentration time curve in brain of mice following peroral administration of 10 mg/kg of the compound; assay type: ADME, organism-based; set-up: dose 10 mg/kg, route oral; conditions: mouse, in vivo, po; procedure, shortened: as §1
[4] = molecular target: T1, Melanin-concentrating hormone receptor 1; experiment: Inhibition of melanin concentrating hormone receptor 1 from human neuronal IMR-32 cells; assay type: cell-based
[5] = Area under concentration time curve in plasma of mice following peroral administration at 10 mg/kg; n=3; assay type: ADME, organism-based; set-up: dose 10 mg/kg, route oral; conditions: mouse, in vivo, po; procedure, shortened: as §1
[6] = Maximum concentration in brain of mice at 12 hours following peroral administration at 10 mg/kg; n=3; assay type: ADME, organism-based; set-up: dose 10 mg/kg, route oral; conditions: mouse, po; procedure, shortened: as §1
[7] = Maximum concentration in brain of mice following peroral administration at 10 mg/kg; n=3; assay type: ADME, organism-based; set-up: dose 10 mg/kg, route oral; conditions: mouse, po; procedure, shortened: as §1
[8] = Area under concentration time curve in brain of mice following peroral administration at 10 mg/kg; n=3; assay type: ADME, organism-based; set-up: dose 10 mg/kg, route oral; conditions: mouse, in vivo, po; procedure, shortened: as §1
Mus musculus [9] = experiment: Body weight of mice on day 14 following peroral administration at 10 mg/kg, twice a day; n = 12; assay type: functional; conditions: route oral
Procedure, shortened: (§2)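 Chronic study in DIO mice fed a high-fat diet ad libitum. Dosing was by oral gavage, bid for 14 days, in 4 mL/kg of 1% Tween-80 in water, with vehicle controls. Body weight and food intake were recorded on days 1, 4, 7, 11 and 14. Body-weight change is in grams relative to day 0, and % change is relative to vehicle. Mean ± SEM, n = 12.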

[10] = Concentration in brain of mice,1 hour after administration of final dose at 30 mg/kg, twice a day; assay type: ADME, organism-based; set-up: dose 30 mg/kg; conditions: mouse, read-out: Cmax
Procedure, shortened: (§3)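 DIO mice received the test compound orally, bid, in 1% Tween-80 in water for 14 days. Plasma and brain drug concentrations were measured 1 h (taken as Cmax) or 17 h after the final dose on day 14. Mean ± SEM, n = 3.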

[11] = Concentration in brain of mice,1 hour after administration of final dose at 10 mg/kg, twice a day; assay type: ADME, organism-based; set-up: dose 10 mg/kg; conditions: mouse, read-out: Cmax; procedure, shortened: as §3
Mus musculus [12] = experiment: Change in body weight of mice on day 14 following peroral administration at 10 mg/kg, twice a day; n = 12; body weight at day 0 = 44.7 g; assay type: functional; conditions: route oral; procedure, shortened: as §2
[13] = Concentration in brain of mice,17 hours after administration of final dose at 30 mg/kg, twice a day; assay type: ADME, organism-based; set-up: dose 30 mg/kg; conditions: mouse, read-out: Cmax; procedure, shortened: as §3
Mus musculus [14] = experiment: Body weight of mice on day 14 following peroral administration at 30 mg/kg, twice a day; n = 12; assay type: functional; conditions: route oral; procedure, shortened: as §2
[15] = Concentration in plasma of mice,17 hours after administration of final dose at 30 mg/kg, twice a day; assay type: ADME, organism-based; set-up: dose 30 mg/kg; conditions: mouse, read-out: Cmax; procedure, shortened: as §3
[16] = Concentration in plasma of mice,1 hour after administration of final dose at 30 mg/kg, twice a day; assay type: ADME, organism-based; set-up: dose 30 mg/kg; conditions: mouse, read-out: Cmax; procedure, shortened: as §3
[17] = Concentration in plasma of mice,17 hours after administration of final dose at 10 mg/kg, twice a day; assay type: ADME, organism-based; set-up: dose 10 mg/kg; conditions: mouse, read-out: Cmax; procedure, shortened: as §3
[18] = Concentration in plasma of mice,1 hour after administration of final dose at 10 mg/kg, twice a day; assay type: ADME, organism-based; set-up: dose 10 mg/kg; conditions: mouse, read-out: Cmax; procedure, shortened: as §3
Mus musculus [19] = experiment: Change in body weight of mice on day 14 following peroral administration at 30 mg/kg, twice a day; n = 12; body weight at day 0 = 45 g; assay type: functional; conditions: route oral; procedure, shortened: as §2
[20] = Concentration in brain of mice,17 hours after administration of final dose at 10 mg/kg, twice a day; assay type: ADME, organism-based; set-up: dose 10 mg/kg; conditions: mouse, read-out: Cmax; procedure, shortened: as §3
[21] = Maximum concentration of the compound in brain of mice following peroral administration at 10 mg/kg; n=3; assay type: ADME, organism-based; set-up: dose 10 mg/kg, route oral; conditions: mouse, po; procedure, shortened: as §1
Mus musculus [22] = experiment: Body weight of mice on day 14 following peroral administration at 10 mg/kg, 4 times a day; n = 12; assay type: functional; conditions: route oral
Mus musculus [23] = experiment: Change in body weight of mice on day 14 following peroral administration at 10 mg/kg, 4 times a day; n = 12; body weight at day 0 = 43.2 g; assay type: functional; conditions: route oral

T1 sequence (Q99705 whole entry): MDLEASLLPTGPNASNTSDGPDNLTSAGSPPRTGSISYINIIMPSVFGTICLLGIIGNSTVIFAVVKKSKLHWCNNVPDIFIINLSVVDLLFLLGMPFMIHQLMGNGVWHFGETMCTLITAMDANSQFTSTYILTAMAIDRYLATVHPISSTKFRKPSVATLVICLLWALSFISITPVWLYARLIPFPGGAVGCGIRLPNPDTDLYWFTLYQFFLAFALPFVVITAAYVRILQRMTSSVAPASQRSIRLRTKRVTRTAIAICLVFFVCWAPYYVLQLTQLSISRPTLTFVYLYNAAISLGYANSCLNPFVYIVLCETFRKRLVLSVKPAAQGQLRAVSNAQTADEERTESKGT

**Q.** Which results are given for O=C(CNCc1ccc(Oc2ccccc2)cc1)Nc1ccc2ncn(CCN3CCCC3)c2c1?
**A.** IC50 [1]: 1810 nM; AUC [2]: 1.16 µg/h/mL; AUC [3]: 0.674 µg/h/g; IC50 [4]: 299 nM

**Q.** What does the source list for O=C(Cc1ccc(OCc2ccccc2)cc1)Nc1cccc2nn(CCN3CCCC3)cc12?
**A.** AUC [5]: 2.09 µg/h/g; Cmax [6]: 12.3 ng/g; Cmax [7]: 214 ng/g; AUC [8]: 0.214 µg/h/g; IC50 [1]: 287 nM; IC50 [4]: 41.4 nM

**Q.** With O=C(Cc1ccc(OCc2ccccc2)cc1)Nc1ccc2c(c1)ncn2CCN1CCCC1 as the molecule, how does the IC50 [1] read?
**A.** > 10000 nM

**Q.** And the IC50 [4]?
**A.** 772 nM

**Q.** For O=C(Cc1ccc(OCc2ccccc2)cc1)Nc1ccc2cn(CCN3CCCC3)nc2c1, which IC50 [1] is on record?
**A.** 874 nM

**Q.** And the IC50 [4]?
**A.** 146 nM

**Q.** Which results are given for O=C(Cc1ccc(OCc2ccccc2)cc1)Nc1ccc2cnn(CCN3CCCC3)c2c1?
**A.** AUC [5]: 2.12 µg/h/g; Body weight (Mus musculus [9]): 42.6 g; concentration at 1 h [10]: 233 ng/mL; Cmax [6]: 29 ng/g; concentration at 1 h [11]: 115 ng/mL; Activity (Mus musculus [12]): -8.25%; concentration at 17 h [13]: 5.35 ng/mL; Cmax [7]: 177 ng/g; Body weight (Mus musculus [14]): 39.7 g; concentration at 17 h [15]: 2.23 ng/mL; concentration at 1 h [16]: 824 ng/mL; AUC [8]: 1.33 µg/h/g; concentration at 17 h [17]: 0.39 ng/mL; IC50 [1]: 11 nM; concentration at 1 h [18]: 168 ng/mL; Activity (Mus musculus [19]): -15.2%; concentration at 17 h [20]: 7.02 ng/mL; IC50 [4]: 1.4 nM

**Q.** With O=C(Cc1ccc(OCc2ccccc2)cc1)Nc1ccc2nn(CCN3CCCC3)cc2c1 as the molecule, how does the IC50 [1] read?
**A.** > 10000 nM

**Q.** What about the IC50 [4] of the same molecule?
**A.** 1990 nM

**Q.** With O=C(Cc1ccc(OCc2ccccc2)cc1)Nc1ccc2c(cnn2CCN2CCCC2)c1 as the molecule, how does the AUC [5] read?
**A.** 8.51 µg/h/g

**Q.** What about the Cmax [6] of the same molecule?
**A.** 76 ng/g

**Q.** And the Cmax [7]?
**A.** 4260 ng/g

**Q.** What about the AUC [8] of the same molecule?
**A.** 10.4 µg/h/g

**Q.** And the IC50 [1]?
**A.** > 10000 nM

**Q.** And the IC50 [4]?
**A.** 558 nM

**Q.** Which results are given for O=C(Cc1ccc(OCc2ccccc2)cc1)Nc1ccc2ccn(CCN3CCCC3)c2c1?
**A.** IC50 [1]: 1470 nM; AUC [2]: 1.37 µg/h/mL; AUC [3]: 0.348 µg/h/g; IC50 [4]: 22 nM

**Q.** Which AUC [5] does the source give for O=C(Cc1ccc(OCc2ccccc2)cc1)Nc1cccc2c1cnn2CCN1CCCC1 here?
**A.** 0.611 µg/h/g

**Q.** What about the Cmax [6] of the same molecule?
**A.** 8.11 ng/g

**Q.** What about the Cmax [7] of the same molecule?
**A.** 464 ng/g

**Q.** What about the AUC [8] of the same molecule?
**A.** 1.18 µg/h/g

**Q.** What about the IC50 [1] of the same molecule?
**A.** 71 nM

**Q.** And the IC50 [4]?
**A.** 24.5 nM

**Q.** With O=C(Cc1ccc(OCc2ccccc2)cc1)Nc1ccc2ncn(CCN3CCCC3)c2c1 as the molecule, how does the AUC [5] read?
**A.** 0.937 µg/h/g

**Q.** What about the Cmax [21] of the same molecule?
**A.** 54.4 ng/g

**Q.** And the AUC [8]?
**A.** 0.244 µg/h/g

**Q.** And the IC50 [1]?
**A.** > 10000 nM

**Q.** What about the IC50 [4] of the same molecule?
**A.** 161 nM

**Q.** For CCN[C@@H](C)Cc1cccc(C(F)(F)F)c1 [DEXFENFLURAMINE], which Body weight (Mus musculus [22]) is on record?
**A.** 40.4 g

**Q.** What about the Activity (Mus musculus [23]) of the same molecule?
**A.** -10.1%

Source: ChEMBL document CHEMBL1142689, “Identification of 2-(4-benzyloxyphenyl)-N- [1-(2-pyrrolidin-1-yl-ethyl)-1H-indazol-6-yl]acetamide, an orally efficacious melanin-concentrating hormone receptor 1 antagonist for the treatment of obesity” (J Med Chem, 2005)
